Active and inactive are the calls of the source. No cut-off for these calls is given here.
Legend:
[1] = Induction of apoptosis in human M12 cells assessed as viable cells at 20 uM after 24 hrs by annexinV-propidium iodide staining-based flow cytometric analysis (reference value: 80.18%); format: functional; details: M12, 24 h, read-out: Activity
U-937 [2] = assay: Induction of apoptosis in human U937 cells assessed as late apoptotic cells at 10 uM after 18 hrs by annexinV-propidium iodide staining-based flow cytometric analysis (reference value: 7.8%); format: functional
U-937 [3] = assay: Induction of apoptosis in human U937 cells assessed as viable cells at 10 uM after 18 hrs by annexinV-propidium iodide staining-based flow cytometric analysis (reference value: 87.2%); format: functional; details: U-937, 18 h, read-out: Activity
U-937 [4] = assay: Induction of apoptosis in human U937 cells assessed as late apoptotic cells at 10 uM after 6 hrs by annexinV-propidium iodide staining-based flow cytometric analysis (reference value: 13.8%); format: functional
U-937 [5] = assay: Induction of apoptosis in human U937 cells assessed as necrotic cells at 10 uM after 3 hrs by annexinV-propidium iodide staining-based flow cytometric analysis (reference value: 2.3%); format: functional
U-937 [6] = assay: Induction of apoptosis in human U937 cells assessed as viable cells at 3 uM after 3 hrs by annexinV-propidium iodide staining-based flow cytometric analysis (reference value: 86.3%); format: functional; details: U-937, 3 h, read-out: Activity
[7] = target: Proto-oncogene tyrosine-protein kinase Src (Homo sapiens) (UniProt P12931); assay: Inhibition of SRC at 10 uM
[8] = target: Tyrosine-protein kinase SYK (Homo sapiens) (UniProt P43405); assay: Inhibition of SYK at 10 uM
[9] = target: Ribosomal protein S6 kinase alpha-1 (Homo sapiens) (UniProt Q15418); assay: Inhibition of RSK1 at 10 uM
[10] = target: Protein kinase C zeta type (Homo sapiens) (UniProt Q05513); assay: Inhibition of PKCzeta at 10 uM
[11] = target: Phosphatidylinositol 4,5-bisphosphate 3-kinase catalytic subunit alpha isoform (Homo sapiens) (UniProt P42336); assay: Inhibition of PI3Kalpha at 10 uM
Chain of Phosphatidylinositol 4,5-bisphosphate 3-kinase catalytic subunit alpha isoform (Homo sapiens) (P42336 whole entry, canonical isoform): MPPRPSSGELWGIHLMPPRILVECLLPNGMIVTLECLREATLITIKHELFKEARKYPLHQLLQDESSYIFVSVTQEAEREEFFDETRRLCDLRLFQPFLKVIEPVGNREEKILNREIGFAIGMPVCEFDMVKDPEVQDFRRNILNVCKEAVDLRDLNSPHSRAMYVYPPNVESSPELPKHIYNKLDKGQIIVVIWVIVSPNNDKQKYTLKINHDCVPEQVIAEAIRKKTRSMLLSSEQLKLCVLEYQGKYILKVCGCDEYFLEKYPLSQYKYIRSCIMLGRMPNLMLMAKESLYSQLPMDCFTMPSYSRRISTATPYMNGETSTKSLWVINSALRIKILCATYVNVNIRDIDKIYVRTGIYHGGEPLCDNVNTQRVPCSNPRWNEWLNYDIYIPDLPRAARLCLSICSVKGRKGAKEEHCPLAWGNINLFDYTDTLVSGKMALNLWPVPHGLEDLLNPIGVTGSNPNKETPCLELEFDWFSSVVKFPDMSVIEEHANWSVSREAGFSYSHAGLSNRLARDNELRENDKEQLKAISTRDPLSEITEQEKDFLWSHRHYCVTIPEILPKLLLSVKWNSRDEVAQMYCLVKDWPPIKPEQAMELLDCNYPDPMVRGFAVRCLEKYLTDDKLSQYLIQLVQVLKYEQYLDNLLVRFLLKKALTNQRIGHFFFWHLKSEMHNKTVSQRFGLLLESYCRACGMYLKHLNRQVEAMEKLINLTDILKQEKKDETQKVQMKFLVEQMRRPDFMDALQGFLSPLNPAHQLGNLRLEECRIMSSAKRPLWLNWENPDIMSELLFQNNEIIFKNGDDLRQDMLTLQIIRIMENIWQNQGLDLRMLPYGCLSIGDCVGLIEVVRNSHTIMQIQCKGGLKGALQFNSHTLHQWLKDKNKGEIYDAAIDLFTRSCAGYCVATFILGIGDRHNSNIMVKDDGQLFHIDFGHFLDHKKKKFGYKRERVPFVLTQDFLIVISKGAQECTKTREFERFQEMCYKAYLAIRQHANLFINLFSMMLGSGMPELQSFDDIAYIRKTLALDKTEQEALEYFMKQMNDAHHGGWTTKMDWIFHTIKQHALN

[12] = target: Serine/threonine-protein kinase PAK 2 (Homo sapiens) (UniProt Q13177); assay: Inhibition of PAK2 at 10 uM
[13] = target: Ribosomal protein S6 kinase alpha-5 (Homo sapiens) (UniProt O75582); assay: Inhibition of MSK1 at 10 uM
[14] = target: Dual specificity mitogen-activated protein kinase kinase 1 (Homo sapiens) (UniProt Q02750); assay: Inhibition of MEK1 at 10 uM
Chain of Dual specificity mitogen-activated protein kinase kinase 1 (Homo sapiens) (Q02750 whole entry): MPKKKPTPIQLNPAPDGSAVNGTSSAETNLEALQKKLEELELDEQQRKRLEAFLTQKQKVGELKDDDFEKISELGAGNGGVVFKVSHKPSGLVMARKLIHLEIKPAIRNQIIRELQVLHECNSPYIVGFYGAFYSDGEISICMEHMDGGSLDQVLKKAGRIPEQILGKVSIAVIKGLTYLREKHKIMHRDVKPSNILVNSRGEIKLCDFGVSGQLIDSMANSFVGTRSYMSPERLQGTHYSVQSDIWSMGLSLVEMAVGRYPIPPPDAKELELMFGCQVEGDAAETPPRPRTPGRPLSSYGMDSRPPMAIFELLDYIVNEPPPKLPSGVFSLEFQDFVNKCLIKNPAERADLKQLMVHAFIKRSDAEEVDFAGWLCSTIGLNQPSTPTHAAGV

[15] = target: Tyrosine-protein kinase Lyn (Homo sapiens) (UniProt P07948); assay: Inhibition of LYN at 10 uM
[16] = target: Interleukin-1 receptor-associated kinase 4 (Homo sapiens) (UniProt Q9NWZ3); assay: Inhibition of IRAK4 at 10 uM
Chain of Interleukin-1 receptor-associated kinase 4 (Homo sapiens) (Q9NWZ3 whole entry): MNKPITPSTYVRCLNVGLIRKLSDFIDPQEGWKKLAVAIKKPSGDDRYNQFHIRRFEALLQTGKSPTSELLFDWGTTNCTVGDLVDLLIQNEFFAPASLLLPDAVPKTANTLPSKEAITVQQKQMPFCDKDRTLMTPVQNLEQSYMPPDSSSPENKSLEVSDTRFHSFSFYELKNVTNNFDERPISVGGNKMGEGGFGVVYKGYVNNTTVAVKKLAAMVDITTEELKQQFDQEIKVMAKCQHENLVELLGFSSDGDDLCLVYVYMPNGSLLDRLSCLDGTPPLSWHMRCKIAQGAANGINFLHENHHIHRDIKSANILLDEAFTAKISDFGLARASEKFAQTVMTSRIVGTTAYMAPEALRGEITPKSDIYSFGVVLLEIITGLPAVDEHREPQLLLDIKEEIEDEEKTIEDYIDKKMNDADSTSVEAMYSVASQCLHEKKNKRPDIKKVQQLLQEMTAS

[17] = target: Insulin receptor (Homo sapiens) (UniProt P06213); assay: Inhibition of INSR at 10 uM
[18] = target: Glycogen synthase kinase-3 beta (Homo sapiens) (UniProt P49841); assay: Inhibition of GSK3-beta at 10 uM
[19] = target: Tyrosine-protein kinase Fyn (Homo sapiens) (UniProt P06241); assay: Inhibition of FYN at 10 uM
Chain of Tyrosine-protein kinase Fyn (Homo sapiens) (P06241 2-537 limits assumed): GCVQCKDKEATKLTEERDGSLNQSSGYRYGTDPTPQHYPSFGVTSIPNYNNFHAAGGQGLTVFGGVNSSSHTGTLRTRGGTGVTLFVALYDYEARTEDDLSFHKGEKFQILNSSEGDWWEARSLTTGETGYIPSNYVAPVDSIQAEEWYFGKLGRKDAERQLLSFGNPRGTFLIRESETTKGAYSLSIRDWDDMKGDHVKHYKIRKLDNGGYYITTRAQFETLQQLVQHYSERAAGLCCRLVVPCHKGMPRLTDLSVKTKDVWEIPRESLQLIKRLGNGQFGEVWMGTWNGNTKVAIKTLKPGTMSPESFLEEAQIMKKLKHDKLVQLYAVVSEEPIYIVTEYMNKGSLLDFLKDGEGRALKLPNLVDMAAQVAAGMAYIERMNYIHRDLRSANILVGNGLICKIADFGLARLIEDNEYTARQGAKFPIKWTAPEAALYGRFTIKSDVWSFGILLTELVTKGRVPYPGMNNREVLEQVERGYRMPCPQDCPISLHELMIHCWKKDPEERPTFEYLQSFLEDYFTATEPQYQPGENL

[20] = target: Receptor-type tyrosine-protein kinase FLT3 (Homo sapiens) (UniProt P36888); assay: Inhibition of FLT3 at 10 uM
[21] = target: MAP/microtubule affinity-regulating kinase 3 (Homo sapiens) (UniProt P27448); assay: Inhibition of c-TAK1 at 10 uM
[22] = target: RAF proto-oncogene serine/threonine-protein kinase (Homo sapiens) (UniProt P04049); assay: Inhibition of c-Raf at 10 uM
[23] = target: Casein kinase I isoform delta (Homo sapiens) (UniProt P48730); assay: Inhibition of Ckld at 10 uM
Chain of Casein kinase I isoform delta (Homo sapiens) (P48730 whole entry, looked up, canonical isoform): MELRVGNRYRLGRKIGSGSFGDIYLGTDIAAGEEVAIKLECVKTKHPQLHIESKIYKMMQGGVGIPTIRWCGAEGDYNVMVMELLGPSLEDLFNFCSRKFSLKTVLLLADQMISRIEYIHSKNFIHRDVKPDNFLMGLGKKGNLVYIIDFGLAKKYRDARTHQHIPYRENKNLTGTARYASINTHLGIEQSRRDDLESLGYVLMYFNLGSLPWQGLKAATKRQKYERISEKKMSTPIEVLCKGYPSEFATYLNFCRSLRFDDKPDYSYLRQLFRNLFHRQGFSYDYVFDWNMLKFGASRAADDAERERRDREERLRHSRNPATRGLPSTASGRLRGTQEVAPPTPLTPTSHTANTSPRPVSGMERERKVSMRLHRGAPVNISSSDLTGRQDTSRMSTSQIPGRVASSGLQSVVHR

[24] = target: Serine/threonine-protein kinase Chk2 (Homo sapiens) (UniProt O96017); assay: Inhibition of CHK2 at 10 uM
Chain of Serine/threonine-protein kinase Chk2 (Homo sapiens) (O96017 whole entry): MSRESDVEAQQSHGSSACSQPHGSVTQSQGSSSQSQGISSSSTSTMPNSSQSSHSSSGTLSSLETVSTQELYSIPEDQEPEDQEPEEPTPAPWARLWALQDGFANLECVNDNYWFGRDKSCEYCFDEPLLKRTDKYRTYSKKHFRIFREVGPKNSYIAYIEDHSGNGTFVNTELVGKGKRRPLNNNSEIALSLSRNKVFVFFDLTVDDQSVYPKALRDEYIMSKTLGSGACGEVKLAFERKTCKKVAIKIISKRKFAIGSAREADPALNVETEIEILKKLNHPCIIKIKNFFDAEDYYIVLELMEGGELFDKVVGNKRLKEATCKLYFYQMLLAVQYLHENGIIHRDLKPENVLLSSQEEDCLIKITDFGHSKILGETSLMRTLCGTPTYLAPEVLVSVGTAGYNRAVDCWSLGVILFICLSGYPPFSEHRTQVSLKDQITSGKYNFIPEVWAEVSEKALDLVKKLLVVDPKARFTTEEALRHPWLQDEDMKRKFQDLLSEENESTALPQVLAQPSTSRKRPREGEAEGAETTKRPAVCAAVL

[25] = target: Calcium/calmodulin-dependent protein kinase type IV (Homo sapiens) (UniProt Q16566); assay: Inhibition of CAMK4 at 10 uM
Chain of Calcium/calmodulin-dependent protein kinase type IV (Homo sapiens) (Q16566 whole entry): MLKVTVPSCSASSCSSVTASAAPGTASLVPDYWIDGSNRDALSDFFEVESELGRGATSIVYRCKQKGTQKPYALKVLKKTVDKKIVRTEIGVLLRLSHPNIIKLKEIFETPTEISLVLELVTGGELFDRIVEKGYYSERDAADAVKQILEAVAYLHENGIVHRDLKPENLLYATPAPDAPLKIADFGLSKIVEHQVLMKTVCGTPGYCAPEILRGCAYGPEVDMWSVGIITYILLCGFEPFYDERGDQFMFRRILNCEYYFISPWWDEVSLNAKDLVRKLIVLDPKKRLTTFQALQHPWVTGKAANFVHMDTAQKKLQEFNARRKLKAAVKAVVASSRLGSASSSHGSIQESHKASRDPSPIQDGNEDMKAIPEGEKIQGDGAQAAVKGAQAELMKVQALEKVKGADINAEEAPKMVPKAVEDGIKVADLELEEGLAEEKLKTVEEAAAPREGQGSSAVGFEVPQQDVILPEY

[26] = target: Calcium/calmodulin-dependent protein kinase type II subunit beta (Homo sapiens) (UniProt Q13554); assay: Inhibition of CAMK2 at 10 uM
[27] = target: Aurora kinase A (Homo sapiens) (UniProt O14965); assay: Inhibition of aurora A kinase at 10 uM
Chain of Aurora kinase A (Homo sapiens) (O14965 whole entry): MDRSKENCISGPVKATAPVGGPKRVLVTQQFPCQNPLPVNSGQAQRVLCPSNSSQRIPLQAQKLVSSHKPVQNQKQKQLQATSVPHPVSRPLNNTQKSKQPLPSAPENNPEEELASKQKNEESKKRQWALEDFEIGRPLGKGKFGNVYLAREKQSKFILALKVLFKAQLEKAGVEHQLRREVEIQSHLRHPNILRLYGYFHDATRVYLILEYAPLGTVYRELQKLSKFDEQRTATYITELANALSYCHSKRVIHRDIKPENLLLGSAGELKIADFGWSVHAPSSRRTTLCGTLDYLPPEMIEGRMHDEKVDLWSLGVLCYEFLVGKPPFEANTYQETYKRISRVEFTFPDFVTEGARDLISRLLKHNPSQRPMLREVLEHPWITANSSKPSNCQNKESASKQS

[28] = target: RAC-beta serine/threonine-protein kinase (Homo sapiens) (UniProt P31751); assay: Inhibition of AKT2 at 10 uM
[29] = target: RAC-alpha serine/threonine-protein kinase (Homo sapiens) (UniProt P31749); assay: Inhibition of AKT1 at 10 uM
Chain of RAC-alpha serine/threonine-protein kinase (Homo sapiens) (P31749 whole entry): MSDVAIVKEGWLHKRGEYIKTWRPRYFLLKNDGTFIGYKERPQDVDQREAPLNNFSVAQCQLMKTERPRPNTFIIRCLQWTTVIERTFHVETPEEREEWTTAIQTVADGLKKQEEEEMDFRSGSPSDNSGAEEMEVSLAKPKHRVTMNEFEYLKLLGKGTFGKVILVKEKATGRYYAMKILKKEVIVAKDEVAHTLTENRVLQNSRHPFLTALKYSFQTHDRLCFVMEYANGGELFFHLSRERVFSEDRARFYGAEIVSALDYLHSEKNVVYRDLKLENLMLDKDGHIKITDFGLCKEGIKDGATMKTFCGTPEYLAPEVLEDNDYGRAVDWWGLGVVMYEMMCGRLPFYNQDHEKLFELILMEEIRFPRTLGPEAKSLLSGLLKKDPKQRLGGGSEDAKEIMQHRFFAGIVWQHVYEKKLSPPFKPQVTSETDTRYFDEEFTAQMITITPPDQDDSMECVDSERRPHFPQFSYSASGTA

M12 = assay: Growth inhibition of human M12 cells after 24 hrs by MTS assay; format: functional, cell-based
Outline: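 Cells in RPMI 1640 with 10% heat-inactivated FBS, seeded 2 × 10⁴ cells/well and exposed 24 h. MTS reagent added, then 1 h further incubation at 37 °C, 5% CO₂. Formazan absorbance read at 490 nm. Viability expressed as percentage of untreated controls.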

DU-145 [30] = assay: Inhibition of PI3K-mediated Akt phosphorylation in human DU145 cells at 10 to 20 uM after 24 hrs by Western blot analysis; format: cell-based
Outline: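 DU145 cells were grown in RPMI 1640 with 10% FBS and treated for 24 h at the indicated concentrations. Lysates were immunoblotted with phospho-Akt (Ser473) primary antibody (1:1000) and HRP secondary (1:2000), then detected by chemiluminescence. α-Tubulin reprobing checked loading.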

U-937 [31] = assay: Inhibition of PI3K-mediated Akt phosphorylation in human U937 cells at 3 uM after 1 hr by Western blot analysis; format: cell-based
U-937 [32] = assay: Cell cycle arrest in human U937 cells assessed as accumulation at S-phase at 15 uM after 24 hrs by propidium iodide staining-based flow cytometric analysis; format: functional
Outline: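 Cells cultured in RPMI 1640 with 10% FBS and treated 24 h at the indicated concentrations. Stained with propidium iodide for 4 h at 4 °C in the dark. Flow cytometry gave the percentage of cells in G₀/G₁, S, G₂/M and sub-G₁ phases.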

DU-145 [33] = assay: Induction of apoptosis in human DU145 cells assessed as necrotic cells at 20 uM after 24 hrs by annexinV-propidium iodide staining-based flow cytometric analysis (reference value: 2.1%); format: functional
DU-145 [34] = assay: Induction of apoptosis in human DU145 cells assessed as early apoptotic cells at 20 uM after 24 hrs by annexinV-propidium iodide staining-based flow cytometric analysis (reference value: 3.8%); format: functional
[35] = Induction of apoptosis in human M12 cells assessed as necrotic cells at 20 uM after 24 hrs by annexinV-propidium iodide staining-based flow cytometric analysis (reference value: 1.7%); format: functional
[36] = Induction of apoptosis in human M12 cells assessed as late apoptotic cells at 20 uM after 24 hrs by annexinV-propidium iodide staining-based flow cytometric analysis (reference value: 4.7%); format: functional
[37] = Inhibition of MSK2 at 10 uM

inhibition [7]: 2% | inhibition [8]: 9% | inhibition [9]: 2% | inhibition [10]: -8% | inhibition [11]: 45% | inhibition [12]: 10% | inhibition [13]: 6% | inhibition [14]: 69% | inhibition [15]: 0% | inhibition [16]: -1% | inhibition [17]: -2% | inhibition [18]: 0% | inhibition [19]: 0% | inhibition [20]: 38% | inhibition [21]: 6% | inhibition [22]: -1% | inhibition [23]: -5% | inhibition [24]: 8% | inhibition [25]: 71% | inhibition [26]: 60% | inhibition [27]: -4% | inhibition [28]: 8% | inhibition [29]: 3% | inhibition [37]: 3%
Compound: NCCN1C(=O)S/C(=C\CCC2CCCCC2)C1=O
viability at 20 µM [1]: 5.1% | Activity (U-937 [2]): 40.9% | viability at 10 µM (U-937 [3]): 42.9% | Activity (U-937 [4]): 40.2% | Activity (U-937 [5]): 2.4% | viability at 3 µM (U-937 [6]): 86.9% | growth inhibition (GI) (M12): Active | inhibition (DU-145 [30]): Active | inhibition (U-937 [31]): Active | Activity (U-937 [32]): 31.4% | Activity (DU-145 [33]): 3.2% | Activity (DU-145 [34]): 8.3% | Activity [35]: 5.2% | Activity [36]: 60.5%
